Results on four compounds are retold here after PMC4485437 (Biochemistry, 2015).

The subject of experiment [1] is E. coli DHFR (EcDHFR) Asp27Glu. To be noted: Asp27Glu vs native EcDHFR; cited from earlier work.
Experiment [2] deals with T1, VcMTANA113P/V153I/R158G (Vc[…]) (Vibrio cholerae serotype O1, UniProt Q9KPI8, A113P/R158G/V153I). The experiment in a line: Luminescence-based steady-state kinetic assay. The format is biochemical. To be noted: substrate MTA.
Experiment [3] addresses T2, VcMTANA113P (Vibrio cholerae serotype O1, UniProt Q9KPI8, A113P). The experiment can be described thus: Luminescence-based steady-state kinetic assay. The following applies: substrate MTA. The format is biochemical.
The target in experiment [4] is T3, VcMTANA113P/V153I (VcMTANDOUBLE) (Vibrio cholerae serotype O1, UniProt Q9KPI8, A113P/V153I). The experiment in a line: Luminescence-based steady-state kinetic assay. The format is biochemical. The following applies: substrate MTA.
Experiment [5] addresses T4, VcMTAN (WT) (Vibrio cholerae serotype O1, UniProt Q9KPI8). The experiment can be described thus: Luminescence-based steady-state kinetic assay. The format is biochemical. To be noted: substrate MTA.
Experiment [6] addresses T5, VcMTANV153I (Vibrio cholerae serotype O1, UniProt Q9KPI8, V153I). The experiment in a line: Luminescence-based steady-state kinetic assay. The format is biochemical. The following applies: substrate MTA.
Experiment [7] has as its target T6, EcMTAN (Escherichia coli, UniProt P0AF12). The experiment in a line: Luminescence-based steady-state kinetic assay. The format is biochemical. The following applies: substrate MTA. An outline of the steps:
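His6-tagged enzyme was expressed in E. coli BL21(DE3) (1 mM IPTG, 37°C, 10 h) and purified on Ni-NTA. Product adenine was converted to ATP by excess yeast APRTase (20 microunits/well) and C. symbiosum PPDK (320 microunits/well), then read by luciferase luminescence at 570 nm. Enzyme 5–25 pM; reactions started with 0.02–1 μM MTA.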

For experiment [8], the target named is T2, VcMTANA113P. The experiment can be described thus: Isothermal titration calorimetry. The format is binding. To be noted: for ΔH / ΔG / TΔS: 25°C; for ΔG: calculated from Ki*; for TΔS: from Gibbs free energy equation.
Experiment [9] deals with T4, VcMTAN (WT). The experiment can be described thus: Titration of [14C]MTDIA to MTAN. The format is binding. To be noted: MTAN dimer 27−85 μM.
For experiment [10], the target named is T6, EcMTAN. The experiment can be described thus: Isothermal titration calorimetry. The format is binding. The following applies: 25°C; for ΔG: calculated from Ki*; for TΔS: from Gibbs free energy equation. The essentials:
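Copurified adenine stripped by dialysis against phosphate buffer with activated charcoal. 60–120 μM dimer in cell, dialysate as reference. Test compound in dialysate; solutions filtered and degassed. Titrated at 25°C. Isotherms fit to two independent sites; ΔH from integrated heat. ΔG = RT ln Ki*, using first-site […] from low-substrate luciferase-coupled assay. −TΔS from ΔG = ΔH − TΔS.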

The target of experiment [11] is T1, VcMTANA113P/V153I/R158G (Vc[…]). The experiment can be described thus: Isothermal titration calorimetry. The format is binding. The following applies: single site, 25°C. For orientation: ITC needs no label: the signal is the heat of the interaction.
For experiment [12], the target named is T5, VcMTANV153I. The experiment in a line: Isothermal titration calorimetry. The format is binding.
The target of experiment [13] is T5, VcMTANV153I. The experiment can be described thus: Titration of [14C]MTDIA to MTAN. The following applies: MTAN dimer 27−33 μM. The format is binding.
In experiment [14] the target is T3, VcMTANA113P/V153I (VcMTANDOUBLE). The experiment in a line: Titration of [14C]MTDIA to MTAN. The format is binding. The following applies: MTAN dimer 27−33 μM.
Experiment [15] concerns the target T2, VcMTANA113P. The experiment can be described thus: Titration of [14C]MTDIA to MTAN. The format is binding. To be noted: MTAN dimer 27−33 μM.
Experiment [16] has as its target T3, VcMTANA113P/V153I (VcMTANDOUBLE). The experiment can be described thus: Isothermal titration calorimetry. The format is binding.
For experiment [17], the target named is T4, VcMTAN (WT). The experiment can be described thus: Isothermal titration calorimetry. The format is binding. To be noted: 25°C; for ΔG: calculated from Ki*; for TΔS: from Gibbs free energy equation. The essentials:
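Enzyme expressed in E. coli BL21(DE3) and Ni-NTA purified, then stripped of bound adenine by dialysis against phosphate buffer with activated charcoal. Sample cell held 60–120 μM dimer; test compound in dialysate was injected, degassed solutions, 25°C. Fit to a two-independent-site model gave ΔH per catalytic site. ΔG = RT ln Ki*, with Ki* from 0.8 mM MTA plus xanthine oxidase at 305 nm. −TΔS came from the Gibbs equation.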

Where [18] appears, read: single site, 25°C, from Gibbs free energy equation.

For the compound `CN(Cc1cnc2nc(N)nc(N)c2n1)c1ccc(C(=O)N[C@@H](CCC(=O)O)C(=O)O)cc1` [methotrexate], the methotrexate affinity decrease in experiment [1] is given as 176 fold.
A word on the kcat: it is the maximal rate divided by the concentration of active sites. One may read the Km as the concentration of substrate that gives half-maximal velocity. Regarding 5′-methylthioadenosine [MTA], the kcat was 0.11 ± 0.01 s⁻¹ in experiment [2]; 0.17 ± 0.01 s⁻¹ on VcMTANA113P [3]; “(7.4 ± 3) × 10^−2 s^−1” in [4]; 0.18 ± 0.01 s⁻¹ at VcMTAN (WT) [5]; “(7.9 ± 4) × 10^−3 s^−1” on VcMTANV153I [6]; 0.32 ± 0.01 s⁻¹ on EcMTAN [7]. In addition, the Michaelis constant (Km) in experiment [2] (first-catalytic site filling) worked out at 536 ± 122 nM; on VcMTANA113P [3] (first-catalytic site filling), 262 ± 29 nM; in experiment [4] (first-catalytic site filling), 202 ± 23 nM; at VcMTAN (WT) [5] (first-catalytic site filling), 61 ± 6 nM; at VcMTANV153I [6] (first-catalytic site filling), 430 ± 47 nM; on EcMTAN [7] (first-catalytic site filling) it was 139 ± 18 nM.
Turning to `Nc1nc(=O)c2c([nH]1)NCC(CNc1ccc(C(=O)N[C@@H](CCC(=O)O)C(=O)O)cc1)=N2` [DHF, 7,8-dihydrofolate], the “KM(DHF) increase” value in experiment [1] is on record as 20 fold.
With `CSC[C@H]1CN(Cc2c[nH]c3c(N)ncnc23)C[C@@H]1O` [MTDIA, 4′-deaza-1′-aza-2′-deoxy-1′-(9-[^14C]methylene)-Immucillin-A], at VcMTANA113P [8] (VcMTANA113P vs VcMTAN), the “enthalpy of MTDIA binding less favorable than parent VcMTAN” value is 3 kcal/mol. Besides, the ΔH was -2.9 ± 0.1 kcal/mol at VcMTANA113P [8] (first site); -1.8 ± 0.2 kcal/mol at VcMTANA113P [8] (second site); -18.9 ± 0.2 kcal/mol at EcMTAN [10] (first site); -16.8 ± 0.2 kcal/mol at EcMTAN [10] (second site); -4.8 ± 0.2 kcal/mol in experiment [11]; -4.9 ± 0.1 kcal/mol on VcMTANV153I [12] (single site, 25°C). Also, the ΔH in [16] (single site, 25°C) was -3.9 ± 0.1 kcal/mol; on VcMTAN (WT) [17] (first site), -6.0 ± 0.2 kcal/mol; at VcMTAN (WT) [17] (second site), -2.6 ± 0.3 kcal/mol. Also, the ΔG at VcMTANA113P [8] (first site) is -13.9 ± 0.1 kcal/mol; at VcMTANA113P [8] (second site), -13.5 ± 0.8 kcal/mol; on EcMTAN [10] (first site), -17.4 ± 0.9 kcal/mol; on EcMTAN [10] (second site), -10.2 ± 0.1 kcal/mol; in experiment [11] (calculated from Ki*) it was -13.3 ± 0.1 kcal/mol; in experiment [16] (single site, 25°C, calculated from Ki*), -15.7 ± 0.1 kcal/mol. In addition, the ΔG on VcMTAN (WT) [17] (first site) is -15.8 ± 0.1 kcal/mol; on VcMTAN (WT) [17] (second site) it was -14.3 ± 0.2 kcal/mol. Also, the TΔS on VcMTANA113P [8] (first site) was -11.0 ± 0.1 kcal/mol; on VcMTANA113P [8] (second site), -11.7 ± 0.8 kcal/mol; on EcMTAN [10] (first site) it was 1.5 ± 0.9 kcal/mol; on EcMTAN [10] (second site), 6.6 ± 0.2 kcal/mol; in experiment [11] (from Gibbs free energy equation), -8.5 ± 0.2 kcal/mol; at VcMTANV153I [12] (setting [18]), -5.7 ± 0.2 kcal/mol. Besides, the TΔS in experiment [16] (setting [18]) was -11.8 ± 0.1 kcal/mol; on VcMTAN (WT) [17] (first site), -9.8 ± 0.2 kcal/mol; at VcMTAN (WT) [17] (second site), -11.7 ± 0.4 kcal/mol. Further, the “binding of MTDIA* on titration to one or two catalytic sites per dimer” value on VcMTAN (WT) [9] is “complete binding at the first site and near-stoichiometric binding at the second site”; on VcMTANV153I [13], “left more MTDIA* unbound as both the first and second sites were titrated”; in [14], “left more MTDIA* unbound as both the first and second sites were titrated”; on VcMTANA113P [15] it was “complete binding at the first site and near-stoichiometric binding at the second site”. Moreover, the figures for the “enthalpy of MTDIA binding more favorable than that of VcMTANA113P” value (on VcMTANV153I [12] (VcMTANV153I vs VcMTANA113P); in [16] (VcMTANDOUBLE vs VcMTANA113P)) were -2.0 kcal/mol and -1.0 kcal/mol, respectively.
